Measured values: ChEMBL document CHEMBL4622866, “Synthesis, biochemical evaluation, and molecular modeling of organophosphate-coumarin hybrids as potent and selective butyrylcholinesterase inhibitors” (Bioorg Med Chem Lett, 2020)
pIC50: −log10 of the molar value. Calls of active or inactive are those of the source. The calls are words filed in the database; no cut-off is given here.

Assays:
Acetylcholinesterase [1] = target: T1, Acetylcholinesterase (Electrophorus electricus, UniProt O42275); assay: Time dependent inhibition of electric eel AChE
T1 sequence (O42275 whole entry): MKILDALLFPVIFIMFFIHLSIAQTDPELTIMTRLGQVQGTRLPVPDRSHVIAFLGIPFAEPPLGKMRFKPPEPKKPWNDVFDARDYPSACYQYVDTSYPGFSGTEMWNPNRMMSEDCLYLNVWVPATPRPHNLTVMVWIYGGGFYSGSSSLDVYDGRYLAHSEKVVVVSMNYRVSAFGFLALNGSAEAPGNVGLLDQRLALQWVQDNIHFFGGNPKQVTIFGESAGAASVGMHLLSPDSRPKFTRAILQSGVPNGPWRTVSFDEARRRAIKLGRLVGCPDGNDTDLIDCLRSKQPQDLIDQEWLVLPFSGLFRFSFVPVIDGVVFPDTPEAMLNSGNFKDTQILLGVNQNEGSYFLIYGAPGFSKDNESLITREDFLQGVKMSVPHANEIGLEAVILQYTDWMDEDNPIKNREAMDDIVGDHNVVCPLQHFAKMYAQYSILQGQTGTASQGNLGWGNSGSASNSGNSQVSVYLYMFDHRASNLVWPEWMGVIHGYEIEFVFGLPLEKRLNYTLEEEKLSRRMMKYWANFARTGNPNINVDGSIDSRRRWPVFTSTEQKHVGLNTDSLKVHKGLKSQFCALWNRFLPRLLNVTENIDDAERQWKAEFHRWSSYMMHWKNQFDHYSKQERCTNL

Cholinesterase = Cholinesterase (Equus caballus, UniProt P81908); assay: Inhibition of equine BChE using butyrylthiocholine as substrate measured after 15 sec by Ellman's method
Cholinesterase, sequence (P81908 whole entry): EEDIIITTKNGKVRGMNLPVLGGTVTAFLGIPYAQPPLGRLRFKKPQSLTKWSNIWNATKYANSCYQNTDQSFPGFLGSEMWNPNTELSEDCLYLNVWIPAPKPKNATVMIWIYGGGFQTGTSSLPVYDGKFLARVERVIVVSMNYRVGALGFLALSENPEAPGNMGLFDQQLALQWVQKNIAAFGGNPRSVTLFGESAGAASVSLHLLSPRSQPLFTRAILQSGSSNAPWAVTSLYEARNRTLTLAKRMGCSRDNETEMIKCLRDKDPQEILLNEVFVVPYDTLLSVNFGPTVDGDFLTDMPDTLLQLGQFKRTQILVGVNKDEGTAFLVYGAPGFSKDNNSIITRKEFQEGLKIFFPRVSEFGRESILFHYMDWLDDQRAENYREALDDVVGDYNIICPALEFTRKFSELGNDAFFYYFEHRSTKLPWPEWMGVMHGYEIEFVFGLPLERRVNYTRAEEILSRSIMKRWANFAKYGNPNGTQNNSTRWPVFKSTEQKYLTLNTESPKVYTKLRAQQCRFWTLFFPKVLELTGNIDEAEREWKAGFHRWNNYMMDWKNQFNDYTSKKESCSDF
How it was run: (§1)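 Ellman assay scaled to 120 μL reactions, with no enzyme–inhibitor pre-incubation. Activity read after 15 s of enzyme exposure. Inhibitor stocks were made in methanol and diluted into buffer; some values were determined in 2% DMSO. IC50 values are reported as mean with standard deviation.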

[2] = target: Cholinesterase (Equus caballus) (UniProt P81908); assay: Time dependent inhibition of equine BChE
Cholinesterase (Equus caballus), sequence (P81908 whole entry): as above

[3] = target: Cholinesterase (Equus caballus) (UniProt P81908); assay: Inhibition of equine BChE at 34 uM using butyrylthiocholine as substrate measured after 15 sec by Ellman's method relative to control
How it was run: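 Single-concentration Ellman screen (120 μL scale) at 34 μM inhibitor with 2% MeOH (v/v) vehicle. Activity read after 15 s of enzyme exposure, in triplicate, reported as mean. Expressed relative to a vehicle-only control reaction.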

Acetylcholinesterase [4] = target: T1, Acetylcholinesterase; assay: Inhibition of electric eel AChE using acetylthiocholine as substrate measured after 15 sec by Ellman's method; how it was run: as §1
[5] = Selectivity index, ratio of IC50 for electric eel AChE using acetylthiocholine as substrate measured after 15 sec by Ellman's method to IC50 for equine BChE using butyrylthiocholine as substrate measured after 15 sec by Ellman's method
[6] = target: Cholinesterase (Equus caballus) (UniProt P81908); assay: Binding affinity to equine BChE assessed as observed rate constant

SMILES | pIC50 (Cholinesterase) | other results
CCCCOP(=O)(OCCCC)Oc1c(C(CC(C)=O)c2ccccc2)c(=O)oc2ccccc12 (racemic) | 5.82 | TDI (Acetylcholinesterase [1]): Not Active; TDI [2]: Active
CC(=O)CC(c1ccccc1)c1c(O)c2ccccc2oc1=O (stereo unspecified) | – | inhibition [3]: 10%
O=c1oc2cccc(O)c2cc1Cc1ccc(O)cc1 | 4.49 | –
CCS(=O)(=O)Oc1cccc2ccccc12 | 4.15 | –
CCOP(=O)(OCC)Oc1ccc(Cc2cc3ccccc3oc2=O)cc1 | 4.52 | pIC50 (Acetylcholinesterase [4]): 4.52; Ratio IC50 [5]: 3; inhibition [2]: Active
O=c1oc2ccccc2cc1Cc1ccc(O)cc1 | 4.29 | –
CCOP(=S)(OCC)Oc1c(C(CC(C)=O)c2ccccc2)c(=O)oc2ccccc12 (racemic) | < 4.00 | K [6]: 8400 M⁻¹ s⁻¹
CCOP(=O)(OCC)Oc1c(C(CC(C)=O)c2ccccc2)c(=O)oc2ccccc12 (racemic) | 4.95 | TDI (Acetylcholinesterase [1]): Not Active; K [6]: 142000 M⁻¹ s⁻¹; TDI [2]: Active
CCOP(=S)(OCC)Oc1ccc(Cc2cc3ccccc3oc2=O)cc1 | 4.28 | –
CCOP(=O)(OCC)Oc1cccc2ccccc12 | 4.27 | –
O=c1oc2cccc(O)c2cc1Cc1ccccc1 | < 3.15 | –
CCOP(=O)(OCC)Oc1cccc2oc(=O)c(Cc3ccccc3)cc12 | 6.44 | –
